# The source made the active and inactive calls. The calls are words filed in the database; no cut-off is given here.
# How the values were obtained:
# Rattus norvegicus [1] = experiment: Minimum effective dose (ip) tested for its anxiolytic activity in rat using the shock-induced suppression of drinking (SSD) test; NS is No Significant activity at 50 mg/Kg; format: functional, organism-based
# Procedure, shortened: (§1)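 Shock-induced suppression of drinking (Vogel-type conflict) in rats, with compounds given intraperitoneally at one or more dose levels, 8 rats per dose. MED is the lowest dose giving a significant increase (p < 0.05, Student's t test) in the mean number of shocks taken versus vehicle control.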
# [2] = system: GABA-A receptor; anion channel; experiment: Inhibition of [3H]flunitrazepam binding to GABA-A benzodiazepine receptor of rat cerebral cortex (Not Significant at 5000 nM); format: tissue-based
# Procedure, shortened: (§2)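 Rat cerebral cortex membranes were incubated with [3H]flunitrazepam in the presence of the test agent at a single concentration (nM), run in triplicate with under 7% variation between values. Binding is reported as % inhibition of [3H]flunitrazepam binding.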
# [3] = molecular target: GABA-A receptor; anion channel; experiment: Inhibition of [3H]flunitrazepam binding to GABA-A benzodiazepine receptor of rat cerebral cortex; format: tissue-based
# Rattus norvegicus [4] = experiment: Minimum effective dose (po) tested for its anxiolytic activity in rat using the shock-induced suppression of drinking (SSD) test.; format: functional; conditions: read-out: MED
# Procedure, shortened: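 Rats (n = 8 per dose) were dosed orally at one or more levels and then run in the shock-induced suppression of drinking conflict test. MED is the dose producing a significant rise (p < 0.05, Student's t test) in mean shocks accepted relative to vehicle-treated controls.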
# [5] = system: GABA-A receptor; anion channel; experiment: Inhibition of [3H]flunitrazepam binding to GABA-A benzodiazepine receptor of rat cerebral cortex at 500 nM; format: tissue-based; procedure, shortened: as §2
# Rattus norvegicus [6] = experiment: Minimum effective dose (ip) tested for its anxiolytic activity in rat using the shock-induced suppression of drinking (SSD) test; NS is No Significant activity at 25 mg/Kg; format: functional, organism-based; procedure, shortened: as §1
# Rattus norvegicus [7] = experiment: Minimum effective dose (ip) tested for its anxiolytic activity in rat using the shock-induced suppression of drinking (SSD) test.; format: functional; conditions: read-out: MED; procedure, shortened: as §1
# [8] = molecular target: T1, GABA-A receptor; anion channel (Rattus norvegicus) (UniProt O09028+P15431+P18506+P18508+P19969+P20236+P23574+P23576+P28471+P28473+P30191+P62813+P63079+P63138+Q91ZM7+Q9ES14); experiment: Displacement of [3H]flunitrazepam from GABA-A benzodiazepine receptor of rat cerebral cortex at 5000 nM; format: tissue-based; procedure, shortened: as §2
# [9] = molecular target: T1, GABA-A receptor; anion channel (Rattus norvegicus); experiment: Displacement of [3H]flunitrazepam from GABA-A benzodiazepine receptor of rat cerebral cortex at 500 nM; format: tissue-based; procedure, shortened: as §2
# Rattus norvegicus [10] = experiment: Minimum effective dose (ip) tested for its anxiolytic activity in rat using the shock-induced suppression of drinking (SSD) test; NS is No Significant activity at 25 mg/KG; format: functional, organism-based; procedure, shortened: as §1
Structure (SMILES),IC50 [3] [nM],minimal effective dose (Rattus norvegicus [4]) [mg/kg],other results
CCCCCn1ncc2c(N)c(C(=O)O)c(C)nc21,–,–,minimal effective dose (Rattus norvegicus [1]): inactive; IC50 [2]: Not Active
CC#CCCn1ncc2c(N)c(C(=O)OCC)c(C)nc21,590,25,–
CCCCCn1ncc2c(N)c(C(=O)N3CCC3)cnc21,137,50,–
C#CCN(C)C(=O)c1cnc2c(cnn2CCCCC)c1N,–,6.3,IC50 [5]: Not Active
CCCCCn1ncc2c(O)c(C(=O)OCC)c(C)nc21,–,–,minimal effective dose (Rattus norvegicus [1]): inactive; IC50 [5]: Not Active
C#CCCCCn1ncc2c(N)c(C(=O)OCC=C)c(C)nc21,8.6,25,–
CCCCCn1ncc2c(N)c(C(=O)OCC)cnc21,–,–,MED (Rattus norvegicus [6]): inactive
CCCCCn1ncc2c(N)c(C(=O)NCC)cnc21,109,12.5,–
CCCCCn1ncc2c(N)c(C(=O)OCCC3CC3)c(C)nc21,51,–,minimal effective dose (Rattus norvegicus [7]): 50 mg/kg
C=CCN(CC=C)C(=O)c1cnc2c(cnn2CCCCC)c1N,–,25,IC50 [5]: Not Active
CC#CCCn1ncc2c(N)c(C(=O)OCC3CC3)c(C)nc21,315,12.5,–
CCCCCn1ncc2c(N)c(C(=O)NCCC)cnc21,89,25,–
CCCCCn1ncc2c(N)c(C(=O)OC(C)C)c(C)nc21,–,50,inhibition [8]: 48%
C=CCNC(=O)c1c[n+]([O-])c2c(cnn2CCCCC)c1N,53,12.5,–
CCOC(=O)c1c(C)nc2c(cnn2CCC(C)C)c1N,39,100,–
C=CCCn1ncc2c(N)c(C(=O)OCC=C)c(C)nc21,54,25,–
CCCCCn1ncc2c(N)c(C(=O)NCc3ccccc3)cnc21,36,25,–
CCCCCn1ncc2c(N)c(C(=O)NC)cnc21,354,12.5,–
C=CCNC(=O)c1cnc2c(cnn2CCCCC)c1N,28,12.5,–
C=C(C)COC(=O)c1c(C)nc2c(cnn2CCCCC)c1N,69,–,MED (Rattus norvegicus [6]): inactive
CCCCCn1ncc2c(N)c(C(=O)OCC3CC3)c(C)nc21,131,12.5,–
C#CCCn1ncc2c(N)c(C(=O)OCC=C)c(C)nc21,160,50,–
CCCCCn1ncc2c(N)c(C(=O)N(C)C)cnc21,–,12.5,IC50 [5]: Not Active
CCOC(=O)c1c(C)nc2c(cnn2CC(C)CC)c1N (stereo unspecified),391,–,minimal effective dose (Rattus norvegicus [7]): 25 mg/kg
CCOC(=O)c1c(C)nc2c(c(C)nn2CC)c1N,–,–,MED (Rattus norvegicus [6]): inactive; IC50 [2]: Not Active
C=CCOC(=O)c1c(C)nc2c(cnn2CCCC)c1N,21,25,–
C=CCNC(=O)c1cnc2c(cnn2CCC#CC)c1NC(=O)CC,–,1.6,inhibition [9]: 28%

Structure (SMILES),IC50 [3] [nM],minimal effective dose (Rattus norvegicus [4]) [mg/kg],other results
CCCCCn1ncc2c(N)c(C(=O)N(CC)CC)cnc21,–,25,IC50 [5]: Not Active
CCCCCn1ncc2c(N)c(C(=O)NC(C)C)cnc21,414,–,minimal effective dose (Rattus norvegicus [7]): 25 mg/kg
C#CCCCn1ncc2c(N)c(C(=O)OCC3CC3)c(C)nc21,22,12.5,–
CCCCCn1ncc2c(N)c(C(=O)OCCCC)c(C)nc21,113,–,minimal effective dose (Rattus norvegicus [7]): 50 mg/kg
CCOC(=O)c1c(C)nc2c(cnn2CC)c1N,460,–,minimal effective dose (Rattus norvegicus [7]): 75 mg/kg
CCCCCn1ncc2c(N)c(C(=O)NCC3CC3)cnc21,35,6.3,–
CCCCCn1ncc2c(N)c(C(=O)OCc3ccccc3)c(C)nc21,100,–,MED (Rattus norvegicus [6]): inactive
CCOC(=O)c1c(C)nc2c(cnn2CCC(C)(C)C)c1N,–,–,minimal effective dose (Rattus norvegicus [1]): inactive; inhibition [9]: 38%
CC#CCCn1ncc2c(N)c(C(=O)NCCC)cnc21,500,6.3,–
CC#CCCn1ncc2c(N)c(C(=O)NCC3CC3)cnc21,271,3.1,–
C=CCOC(=O)c1c(C)nc2c(cnn2CCCCC)c1N,21,25,–
CCCCCn1ncc2c(N)c(C(=O)OCC(C)C)c(C)nc21,–,–,MED (Rattus norvegicus [6]): inactive; inhibition [9]: 55%
CCCCNc1c(C(=O)OCC)c(C)nc2c1cnn2CC [TRACAZOLATE],–,40,–
CCCCCn1ncc2c(N)c(C(=O)N(C)CCC)cnc21,–,6.3,IC50 [5]: Not Active
CCCCCn1ncc2c(N)c(C(=O)Nc3ccccc3)cnc21,790,–,minimal effective dose (Rattus norvegicus [7]): 50 mg/kg
CCCn1ncc2c(N)c(C(=O)OCC)c(C)nc21,410,–,minimal effective dose (Rattus norvegicus [7]): 80 mg/kg
CCOC(=O)c1c(C)nc2c(cnn2CCCC(C)(C)C)c1N,404,–,NS (Rattus norvegicus [6]): inactive
CCCCCn1ncc2c(N)c(C(=O)OC)c(C)nc21,–,–,inhibition [8]: 54%
CC#CCNC(=O)c1cnc2c(cnn2CCCCC)c1N,84,6.3,–
C=CCN(C)C(=O)c1cnc2c(cnn2CCCCC)c1N,–,12.5,IC50 [5]: Not Active
C#CCN(CC#C)C(=O)c1cnc2c(cnn2CCCCC)c1N,–,12.5,IC50 [5]: Not Active
CCOC(=O)c1c(C)nc2c(cnn2CCC(C)CC)c1N (stereo unspecified),79,–,minimal effective dose (Rattus norvegicus [7]): 25 mg/kg
C=CCNC(=O)c1cnc2c(cnn2CCCCC)c1O,–,50,IC50 [5]: Not Active
C#CCCCn1ncc2c(N)c(C(=O)OCC)c(C)nc21,31,25,–
C=CCOC(=O)c1c(C)nc2c(cnn2CCC(C)C)c1N,13,50,–
CCCCCn1ncc2c(N)c(C(=O)OCC)c(C)nc21,58,50,–
CCCCCn1ncc2c(N)c(C(=O)N3CCCC3)cnc21,–,–,minimal effective dose (Rattus norvegicus [7]): 50 mg/kg; IC50 [5]: Not Active

Structure (SMILES),IC50 [3] [nM],minimal effective dose (Rattus norvegicus [4]) [mg/kg],other results
C#CCOC(=O)c1c(C)nc2c(cnn2CCCCC)c1N,89,25,–
C#CCCCn1ncc2c(N)c(C(=O)OCC=C)c(C)nc21,5.5,12.5,–
C=CCOC(=O)c1c(C)nc2c(cnn2CC=C(C)C)c1N,6.4,–,MED (Rattus norvegicus [10]): inactive
CNC1=Nc2ccc(Cl)cc2C(c2ccccc2)=[N+]([O-])C1 [CHLORDIAZEPOXIDE],330,10,–
C=CCN(C)C(=O)c1cnc2c(cnn2CCC#CC)c1N,–,12.5,IC50 [5]: Not Active
C=CCOC(=O)c1c(C)nc2c(cnn2CCC#CC)c1N,79,25,–
CCCCCn1ncc2c(N)c(C(=O)NC3CC3)cnc21,312,12.5,–
CCCCCn1ncc2c(N)c(C(N)=O)cnc21,2450,12.5,–
CCCCCn1ncc2c(N)c(C(=O)NOCC)cnc21,531,12.5,–
CCCCCn1ncc2c(N)c(C(=O)OCCC)c(C)nc21,50,–,minimal effective dose (Rattus norvegicus [7]): 25 mg/kg
CCNc1c(C(=O)OCC)c(C)nc2c1cnn2CC,–,–,minimal effective dose (Rattus norvegicus [7]): 25 mg/kg; IC50 [2]: Not Active
C=CCCCn1ncc2c(N)c(C(=O)OCC=C)c(C)nc21,9.7,25,–
C#CCNC(=O)c1cnc2c(cnn2CCCCC)c1N,60,6.3,–
CCCCCCn1ncc2c(N)c(C(=O)OCC)c(C)nc21,320,–,minimal effective dose (Rattus norvegicus [7]): 50 mg/kg
C=CCCOC(=O)c1c(C)nc2c(cnn2CCCCC)c1N,174,–,MED (Rattus norvegicus [1]): inactive
C=CCOC(=O)c1c(C)nc2c(cnn2CCC2CC2)c1N,16,25,–
CCCCCn1ncc2c(N)c(C(=O)N(CC)CCC)cnc21,–,25,IC50 [5]: Not Active
C=CCOC(=O)c1cnc2c(cnn2CCC(C)C)c1N,5.7,–,minimal effective dose (Rattus norvegicus [7]): 25 mg/kg
CCOC(=O)c1c(C)nc2c(cnn2CC)c1NC,–,–,MED (Rattus norvegicus [6]): inactive
CCCCCn1ncc2c(N)c(C(=O)NCCCC)cnc21,80,50,–
C=CCNC(=O)c1cnc2c(cnn2CCCCC)c1NCCCC,–,–,IC50 [5]: Not Active; NS (Rattus norvegicus [6]): inactive
C=CCOC(=O)c1c(C)nc2c(cnn2CC=C)c1N,112,25,–
CC#CCCn1ncc2c(N)c(C(=O)N(C)CCC)cnc21,–,12.5,IC50 [5]: Not Active
CCCCn1ncc2c(N)c(C(=O)OCC)c(C)nc21,50,40,–
CCOC(=O)c1c(C)nc2c(cnn2Cc2ccccc2)c1N,156,–,MED (Rattus norvegicus [6]): inactive
CCCCCn1ncc2c(N)cc(C)nc21,–,–,minimal effective dose (Rattus norvegicus [1]): inactive; inhibition [8]: 13%
